Compound activity from PubChem.
HGIII-sPLA2 inh: Blocks human group III sPLA2 activity; Q9NZ20; QFRET BODIPY PC-A2 liposome hydrolysis, fluorescence; inhibition, % at 12.2 µM; 370,000 tested, 0.56% active; AID 743126;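 active = inhibition above mean plus 3 SD of compounds lying within the high and low control bounds, cut at about 19% in these data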;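 also: 0% = median of test compound wells and 100% = no enzyme DMSO wells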
PLC-gamma1 inh: PLC-gamma1 (human) inhibition, primary screen; 370,000 tested, 0.84% active; inhibition, % at 12.2 µM; P19174; purified PLC-gamma1, fluorogenic substrate, fluorescence; in the data active = inhibition above about 9.5%
TbMetRS inhib: Trypanosoma brucei MetRS inhibition; inhibition, % at 11.9 µM; 360,000 tested, 0.4% active; AID 624268; purified T. brucei MetRS, ATP depletion, Kinase-Glo luminescence;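 active = inhibition above a per-plate cutoff of the control wells' mean inhibition plus 3 SD, cut at about 5.5% in these data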;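 also: 0% = DMSO wells median and 100% = median of wells with control inhibitor compound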
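Test system: purified T. brucei MetRS enzyme. Also added: ATP, methionine and E. coli bulk tRNA substrates. Compound: 11.9 µM single point. Schedule: 15 min enzyme-compound preincubation, 2 h reaction, 10 min detection, 25 °C. Signal: luciferase luminescence of residual ATP, Kinase-Glo. Evaluation: percent inhibition versus plate control medians. Controls: DMSO wells, low control.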
PLC-beta3 inh: blocks human PLC-beta3 enzyme activity; Q01970; Purified PLC-beta3, fluorogenic substrate, fluorescence; inhibition, % at 12.2 µM; 370,000 tested, 0.18% active; in the data active = inhibition above about 11%;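 also: 0% = median of compound wells on plate and 100% = full blocker control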
Target sequence (Q01970 whole entry, looked up): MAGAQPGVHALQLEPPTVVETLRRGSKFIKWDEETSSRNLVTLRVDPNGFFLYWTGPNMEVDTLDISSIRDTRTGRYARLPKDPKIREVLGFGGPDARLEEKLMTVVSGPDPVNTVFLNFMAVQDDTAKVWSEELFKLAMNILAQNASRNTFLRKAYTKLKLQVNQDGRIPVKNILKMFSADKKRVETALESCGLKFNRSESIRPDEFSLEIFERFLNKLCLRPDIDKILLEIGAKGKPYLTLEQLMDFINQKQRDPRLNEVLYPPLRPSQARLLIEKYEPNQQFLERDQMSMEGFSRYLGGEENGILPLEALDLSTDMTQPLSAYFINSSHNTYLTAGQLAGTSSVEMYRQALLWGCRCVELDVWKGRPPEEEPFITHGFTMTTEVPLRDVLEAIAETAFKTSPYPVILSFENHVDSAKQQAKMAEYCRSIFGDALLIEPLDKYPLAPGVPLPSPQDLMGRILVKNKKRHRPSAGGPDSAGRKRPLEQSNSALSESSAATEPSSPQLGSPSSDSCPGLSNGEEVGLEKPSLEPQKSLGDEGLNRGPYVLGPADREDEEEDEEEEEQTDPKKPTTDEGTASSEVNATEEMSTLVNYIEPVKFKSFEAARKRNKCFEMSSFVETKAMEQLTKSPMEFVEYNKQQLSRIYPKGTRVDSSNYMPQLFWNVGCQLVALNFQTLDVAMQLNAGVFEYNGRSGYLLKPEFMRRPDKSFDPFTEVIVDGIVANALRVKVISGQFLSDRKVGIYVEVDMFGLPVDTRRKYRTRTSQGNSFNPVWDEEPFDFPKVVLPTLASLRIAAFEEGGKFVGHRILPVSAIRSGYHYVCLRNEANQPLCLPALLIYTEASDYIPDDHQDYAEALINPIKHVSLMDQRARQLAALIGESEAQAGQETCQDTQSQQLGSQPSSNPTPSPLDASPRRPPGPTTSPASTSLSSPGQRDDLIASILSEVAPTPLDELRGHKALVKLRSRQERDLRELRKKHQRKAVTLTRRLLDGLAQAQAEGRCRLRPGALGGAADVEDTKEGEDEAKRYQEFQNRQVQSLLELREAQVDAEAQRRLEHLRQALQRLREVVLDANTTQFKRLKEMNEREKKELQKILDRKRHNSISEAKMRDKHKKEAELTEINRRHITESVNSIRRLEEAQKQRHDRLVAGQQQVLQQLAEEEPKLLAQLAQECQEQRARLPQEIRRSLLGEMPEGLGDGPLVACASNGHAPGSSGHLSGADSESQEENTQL
hGIII sPLA2 conf: human GIII-sPLA2 inhibition, confirmation | shares compounds with HGIII-sPLA2 inh | recombinant hGIII-sPLA2, BODIPY PC-A2 QFRET fluorescence | inhibition, % at 12.2 µM | 2,000 tested, 34% active;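 active = mean inhibition across triplicates above the hit cutoff set in the earlier primary screen, cut at about 19% in these data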;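 also: 0% = enzyme with DMSO and 100% = DMSO wells lacking enzyme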
535nm interf: optically interferes with 535nm fluorescence in sPLA2 counter-screen | BODIPY FL product fluorescence interference, QFRET | inhibition, % at 12.2 µM | shares compounds with HGIII-sPLA2 inh | 2,000 tested, 8.5% active;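 active = average inhibition above the solvent-only control mean plus 3 SD, cut at about 6% in these data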;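 also: 0% = DMSO with substrate plus product and 100% = DMSO with substrate alone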
BODIPY interf DR: counter-screen for HGIII-sPLA2 inhibitors: 535nm fluorescence interference, dose response; IC50, µM; BODIPY FL product fluorescence interference, cell-free; 240 tested, under 10 active; shares compounds with HGIII-sPLA2 inh;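 active = IC50 at or below 10 µM; inactive = IC50 above 10 µM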
* marks the source's active call; other numbers are inactive results. Only some compounds are listed: those with a hit (about 1.9% of all), similar ones and a draw of the others.

`O=[N+]([O-])C1=CC=C2C(=NC3(CCCCC3)N2O)C1=NC1CCCCC1` gave HGIII-sPLA2 inh 19*, PLC-gamma1 inh 0, TbMetRS inhib 0, PLC-beta3 inh -5, hGIII sPLA2 conf 25* and 535nm interf -3.
Screening Cc1cc(Br)cc(/C=N/NC(=O)c2ccc3c(c2)OCO3)c1O returned HGIII-sPLA2 inh 36*, PLC-gamma1 inh -26, TbMetRS inhib 0, PLC-beta3 inh -41, hGIII sPLA2 conf 40*, 535nm interf 2 and BODIPY interf DR >122.
Screening C=CCN1C(=O)[C@H](CC(=O)NCc2cccs2)[C@@]2(C(=O)OCC)CCCC=C12 returned HGIII-sPLA2 inh 0, PLC-gamma1 inh 0 and PLC-beta3 inh 0.
For Cc1ccc(C)c(N2CCN(C(=O)c3ccc4nc(-c5ccco5)c(-c5ccco5)nc4c3)CC2)c1 the results were HGIII-sPLA2 inh 20*, PLC-gamma1 inh -61, TbMetRS inhib 0, PLC-beta3 inh -92, hGIII sPLA2 conf 6 and 535nm interf -23.
For COC(=O)c1cc2c(c3c4cc(F)ccc4n(S(=O)(=O)c4ccc(C)cc4)c13)C(=O)N(C)C2 the results were HGIII-sPLA2 inh 5, PLC-gamma1 inh -11 and PLC-beta3 inh -13.
`CN1c2ccc(C#CC3CC3)cc2[C@@H]2[C@@H](CCN2C(=O)C2CCOCC2)[C@H]1CO` gave HGIII-sPLA2 inh -3, PLC-gamma1 inh -40 and PLC-beta3 inh -54.
For CCOC(=O)CN(C(=O)CNC(=O)c1cccs1)C(C(=O)NC1CCCCC1)c1cccnc1 (stereo not given) the results were HGIII-sPLA2 inh 2, PLC-gamma1 inh 7, TbMetRS inhib -1 and PLC-beta3 inh 2.
Screening C[N+](C)(C)CCCCCC(=O)/C=N/O returned HGIII-sPLA2 inh 22*, PLC-gamma1 inh 1, TbMetRS inhib -1, PLC-beta3 inh 8, hGIII sPLA2 conf 4 and 535nm interf -5.
For CCOc1ccc2[nH]c3c(NCCN(CC)CC)ncnc3c2c1 the results were HGIII-sPLA2 inh 20*, PLC-gamma1 inh -263, TbMetRS inhib 0, PLC-beta3 inh -343, hGIII sPLA2 conf 2 and 535nm interf -16.
Screening O=C(C[n+]1ccc(/C=N/O)cc1)N1CCCCC1 returned HGIII-sPLA2 inh 22*, PLC-gamma1 inh 2, TbMetRS inhib 1, PLC-beta3 inh -12, hGIII sPLA2 conf -4 and 535nm interf -3.
Screening CCN1CCN(C(=S)Nc2ccc(Cl)cc2Cl)CC1 returned HGIII-sPLA2 inh 6, PLC-gamma1 inh 2, TbMetRS inhib 1 and PLC-beta3 inh 1.
Screening Cc1ccc(OCCN2CCN(C)CC2)c([N+](=O)[O-])c1 returned HGIII-sPLA2 inh 22*, PLC-gamma1 inh 3, TbMetRS inhib 0, PLC-beta3 inh 0, hGIII sPLA2 conf -1 and 535nm interf -5.
O=C(CN1C(=O)CCSc2ccccc21)Nc1ccc(Cl)cc1 was read as HGIII-sPLA2 inh -3, PLC-gamma1 inh -1 and PLC-beta3 inh 1.
C/C(=N/NC(=O)c1ccco1)c1ccc(NC(=O)c2ccc(F)cc2)cc1 was read as HGIII-sPLA2 inh 23*, PLC-gamma1 inh -3, TbMetRS inhib 0, PLC-beta3 inh -5, hGIII sPLA2 conf 10 and 535nm interf -8.
For COc1ccc(N2CCN(C(c3cccs3)C(C)NC(=O)c3ccc4c(c3)OCO4)CC2)cc1 (stereo not given) the results were HGIII-sPLA2 inh 22*, PLC-gamma1 inh 4, TbMetRS inhib 0, PLC-beta3 inh -6, hGIII sPLA2 conf 2 and 535nm interf -14.
Cc1ccc(NC(=O)NC(=S)NC(=O)c2ccccc2)cc1 was read as HGIII-sPLA2 inh 23*, PLC-gamma1 inh -1, TbMetRS inhib -1, PLC-beta3 inh -7, hGIII sPLA2 conf -14 and 535nm interf 4.
Screening Cc1ccc(C(=O)C2CCN(CC(=O)N3CC(C)CC(C)C3)CC2)cc1 (stereo not given) returned HGIII-sPLA2 inh -1, PLC-gamma1 inh -8 and PLC-beta3 inh -6.
For O=C(OCCN1CCN(C2CN(Cc3cn(Cc4ccccc4Cl)nn3)S(=O)(=O)C2)CC1)c1cc2ccccc2o1 (stereo not given) the results were HGIII-sPLA2 inh 8, PLC-gamma1 inh -1 and PLC-beta3 inh -1.
Screening Fc1cccc(CSc2ncnc3c2oc2ccccc23)c1 returned HGIII-sPLA2 inh 8, PLC-gamma1 inh 8, TbMetRS inhib -1 and PLC-beta3 inh 6.
Screening Clc1ncnc2scc(-c3ccc(Br)cc3)c12 returned HGIII-sPLA2 inh 19*, PLC-gamma1 inh 3, TbMetRS inhib 0, PLC-beta3 inh 4, hGIII sPLA2 conf 2 and 535nm interf -5.
`O=C(OC1CC2CCC(C1)[N+]21CCCC1)C(O)(c1ccccc1)c1ccccc1` (stereo not given) gave HGIII-sPLA2 inh 8, PLC-gamma1 inh 8 and PLC-beta3 inh 7.
`COc1ccc(C(C)C)cc1-c1cccc2nncn12` gave HGIII-sPLA2 inh 21*, PLC-gamma1 inh -11, TbMetRS inhib 0, PLC-beta3 inh -15, hGIII sPLA2 conf 5 and 535nm interf -6.
`CCOC(=O)c1cc(-c2csc(-c3cccc(Cl)c3)n2)on1` gave HGIII-sPLA2 inh 1, PLC-gamma1 inh -1, TbMetRS inhib -1 and PLC-beta3 inh -14.
Screening COc1ccc2c(c1)-c1c(ssc1=S)C(C)(C)N2C(=O)CSC1=NCCS1 returned HGIII-sPLA2 inh 16, PLC-gamma1 inh 5, TbMetRS inhib 0 and PLC-beta3 inh 0.
Screening CCOC(=O)c1c(C)nc2sc3c(=O)n(-c4ccc(C(C)=O)cc4)cnc3c2c1-c1ccc(OC)cc1 returned HGIII-sPLA2 inh 1, PLC-gamma1 inh -2, TbMetRS inhib 0 and PLC-beta3 inh -2.
`Cc1cccc(NC(=S)NCc2ccc3c(c2)cc(C)n3C)c1C` gave HGIII-sPLA2 inh 20*, PLC-gamma1 inh -40, TbMetRS inhib -1, PLC-beta3 inh -60, hGIII sPLA2 conf 5 and 535nm interf 1.
For COC(=O)C1CN(Cc2ccc(C)cc2)CCS(=O)(=O)N1Cc1cn(Cc2ccc(OC)cc2)nn1 (stereo not given) the results were HGIII-sPLA2 inh 0, PLC-gamma1 inh 3 and PLC-beta3 inh 6.
For CCOC(=O)c1ccc(NC(=S)Nc2cccc(C)n2)cc1 the results were HGIII-sPLA2 inh 3, PLC-gamma1 inh 3, TbMetRS inhib -1 and PLC-beta3 inh 1.
`CC(C)(C)C(=O)NNC(=O)CCCOc1ccc(Cl)cc1Cl` gave HGIII-sPLA2 inh 0, PLC-gamma1 inh 0, TbMetRS inhib 2 and PLC-beta3 inh 3.
